Only some compounds are listed: those with a hit (about 3.7% of all), similar ones and a draw of the others.
KCNQ1 act = potentiators or activators of human KCNQ1 potassium channel. AID 2648. actives 0.35% (n = 310,000). CHO-K1 KCNQ1, thallium flux FluxOR fluorescence; stronger effect = higher value. B-score at 10 µM. P51787;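 active = fluorescence ratio B-score, a plate-corrected score, at least three library SD, with initial intensity B-score within 5 SD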
Target sequence (P51787 whole entry, looked up): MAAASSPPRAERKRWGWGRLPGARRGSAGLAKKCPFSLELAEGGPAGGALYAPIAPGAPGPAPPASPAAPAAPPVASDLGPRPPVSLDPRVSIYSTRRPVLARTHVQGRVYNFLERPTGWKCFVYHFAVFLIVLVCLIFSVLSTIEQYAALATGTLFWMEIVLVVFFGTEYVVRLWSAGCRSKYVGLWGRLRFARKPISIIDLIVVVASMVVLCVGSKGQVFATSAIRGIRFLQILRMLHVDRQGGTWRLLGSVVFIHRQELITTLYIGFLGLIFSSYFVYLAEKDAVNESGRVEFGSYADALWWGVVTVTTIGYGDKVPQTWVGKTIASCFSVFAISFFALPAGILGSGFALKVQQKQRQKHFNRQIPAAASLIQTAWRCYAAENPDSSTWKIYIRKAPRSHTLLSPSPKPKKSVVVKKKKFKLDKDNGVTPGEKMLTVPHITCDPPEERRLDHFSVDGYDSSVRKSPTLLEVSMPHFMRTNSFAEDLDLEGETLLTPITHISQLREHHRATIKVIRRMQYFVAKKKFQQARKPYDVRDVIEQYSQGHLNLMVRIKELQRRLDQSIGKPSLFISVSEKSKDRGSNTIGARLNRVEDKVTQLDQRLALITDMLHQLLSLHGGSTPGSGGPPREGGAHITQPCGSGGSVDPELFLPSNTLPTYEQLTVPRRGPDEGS
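Material: CHO-K1 cells stably expressing KCNQ1. Medium: assay buffer for compound exposure, DMSO matched across wells. Reagent: K+/Tl+ depolarizing stimulus. Compound dosing: single-concentration screen. Times: 37 °C overnight plating, 90-min dark dye load, 20-min compound pretreatment. Technique: FluxOR Tl+ flux fluorescence.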
KCNQ1 inh = inhibitors of human KCNQ1 potassium channel; AID 2642; CHO-K1 KCNQ1, FluxOR thallium flux fluorescence; stronger effect = higher value; B-score at 10 µM; actives 1.3% (n = 310,000);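 active = compounds whose thallium flux B-score, printed positive for inhibition, exceeds three library SD while starting fluorescence stays within three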;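 also: channel opened by potassium depolarization with thallium stimulus after 20 min compound exposure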
KCNK3 inh = human KCNK3 channel inhibition, primary screen; CHO-KCNK3 thallium flux, FluxOR fluorescence; stronger effect = lower value; B-score at 10 µM; actives 0.84% (n = 340,000);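 active = B-score under library mean minus 4 SD, starting fluorescence ratio at most library mean plus 5 SD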;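 also: more negative B-score means stronger inhibition of thallium flux through KCNK3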
Kir21 block = blocks the mouse Kir2.1 inward-rectifier potassium channel. HEK293-Kir2.1, FluxOR thallium flux fluorescence; stronger effect = lower value. B-score at 10 µM. actives 0.85% (n = 310,000);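 active = fluorescence ratio B-score at or below minus 3 SD of library scores, with starting-brightness B-score within 2 SD, cut at about -4.2 in these data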;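 also: channel flux triggered by added potassium and thallium sulfate stimulus; B-score of peak minus minimum fluorescence over baseline after thallium stimulus; more negative B-score means stronger Kir2.1 block with less thallium influx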
KCNK9 block = inhibitors of human KCNK9 two-pore domain potassium channel; HEK293 KCNK9, FluxOR thallium flux fluorescence; stronger effect = lower value; B-score at 10 µM; actives 1.2% (n = 310,000); AID 488922;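 active = ratio B-score over 3 SD below the library mean, with starting fluorescence within 5 SD of its mean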;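 also: negative B-score means less thallium flux so channel inhibition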
hERG rescue = compounds protecting human hERG from proarrhythmic drug block. actives 0.51% (n = 310,000). CHO-hERG, FluxOR thallium flux, dofetilide IC70 present. activation (rescue from dofetilide block), less the hit threshold, % at 10 µM. Q12809;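 active = activation above the mean of controls blocked by dofetilide plus 5 SD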;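 also: thallium influx through hERG after potassium depolarization seen as dye fluorescence rise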
KCNQ1 block val = reconfirmed blocker of the human KCNQ1 potassium channel; shares compounds with KCNQ1 inh; KCNQ1 cell line, FluxOR thallium flux fluorescence; inhibition, % at 10 µM; actives 93% (n = 1,600);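 active = primary screen active, with duplicate mean exceeding buffer control mean plus 3 SD of buffer wells, cut at about 28% in these data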;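 also: 0% = buffer control ratio and 100% = XE991 inhibitor control ratio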
CHO KCNQ1 ctr = activity in parental CHO cells lacking KCNQ1. shares compounds with KCNQ1 inh. parental CHO-K1, FluxOR thallium flux fluorescence ratio; stronger effect = lower value; zero means no signal rise above baseline. fluorescence ratio (Tl flux) at 10 µM. actives 21% (n = 1,600);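 active = mean of duplicate thallium-flux fluorescence ratios in parental host cells more than 5 SD below the buffer control mean, cut at about 0.38 in these data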;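 also: ratio is peak minus minimum fluorescence divided by baseline fluorescence; actives read low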
KCNQ1 APC inh = human KCNQ1 inhibition validated by electrophysiology. actives 20% (n = 490). KCNQ1-CHO cells, automated patch clamp current. calls only at 10 µM. shares compounds with KCNQ1 inh;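 active = KCNQ1 current drop exceeding 3 SD of negative control wells, seen in both duplicate runs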;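 also: steady state current during a 2 s step from -80 to +40 mV; negative values mean current inhibition and positive values mean potentiation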
KCNQ2 spec = rat KCNQ2 inhibition in KCNQ1 inhibitor specificity screen | shares compounds with KCNQ1 inh | KCNQ2 cells, FluxOR thallium flux fluorescence | inhibition, % at 10 µM | actives 71% (n = 1,600);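 active = mean percent inhibition of the KCNQ2 thallium signal more than 5 SD above the buffer-only control wells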;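 also: KCNQ2 expressed in CHO cells; 0% = buffer control wells and 100% = XE-991 inhibitor control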
KCNQ1-KCNE1 inh = human KCNQ1/KCNE1 inhibition in KCNQ1 specificity screen; AID 652147; KCNQ1/KCNE1 cells, FluxOR thallium flux fluorescence; actives 77% (n = 1,600); shares compounds with KCNQ1 inh; inhibition, % at 10 µM;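 active = mean percent inhibition of duplicate wells above the buffer-only control mean plus 3 SD of those controls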;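 also: 0% = buffer only wells and 100% = XE-991 inhibitor control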
KCNK9 inh conf = confirmation of human KCNK9 potassium channel inhibitors; shares compounds with KCNK9 block; HEK293 KCNK9 cells, FluxOR thallium flux fluorescence; inhibition, % at 10 µM; actives 43% (n = 4,900);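 active = thallium signal inhibited by more than 5 SD of the compound-free buffer control wells, on both duplicate plates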;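 also: 0% = assay buffer control wells without compound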
Kir2-1 spec = mouse Kir2.1 off-target activity of KCNK9 modulators. shares compounds with KCNK9 block. inhibition, % at 10 µM. AID 492993. Kir2.1 cells, FluxOR thallium flux fluorescence. actives 4% (n = 4,900);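 active = thallium signal drop more than 5 SD beyond the mean of the no-compound control wells, seen in both duplicate plates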;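 also: signal is fluorescence rise after thallium addition divided by baseline fluorescence; plate controls were assay buffer only for no effect and full block by chlorpromazine control for full effect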
HEK293 Tl ctr = non-induced cell nonspecific activity of KCNK9 modulators | actives 40% (n = 4,900) | shares compounds with KCNK9 block | inhibition, % at 10 µM | non-induced KCNK9-HEK293, FluxOR thallium flux | AID 492997;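 active = thallium signal drop beyond 5 SD of the untreated control mean, on both duplicate plates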;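 also: plate controls were buffer only IC0 wells for no effect and SID17386958 at its maximal inhibitory level for full effect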
KCNK3 inh conf = human KCNK3 channel inhibition, confirmation assay | shares compounds with KCNK3 inh | CHO-KCNK3 thallium flux, FluxOR fluorescence; 0% buffer, 100% carvedilol maximal block | ratio percent of control, % at 10 µM | actives 99% (n = 2,400);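 active = ratio percent of control, averaged over triplicates, above buffer control mean plus 5 SD, cut at about 64% in these data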;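 also: ratio is the fluorescence rise from min to max over baseline after thallium stimulus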
KCNK3 uninduced = counter-screen for KCNK3 inhibitors: effect in non-induced cells; shares compounds with KCNK3 inh; non-induced KCNK3 parental cells, FluxOR thallium flux; stronger effect = lower value; thallium flux ratio (lower = more inhibition) at 10 µM; actives 40% (n = 2,400);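 active = thallium flux ratio, averaged over three wells, more than 5 SD below the buffer control mean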;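 also: host cells are CHO cells without KCNK3 induction; ratio is peak minus trough fluorescence over baseline then normalized to buffer controls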
The depositor's hits bear a star; i = inactive; . = no result shown; + = active, no number.

SMILES | KCNQ1 act | KCNQ1 inh | KCNK3 inh | Kir21 block | KCNK9 block | hERG rescue | KCNQ1 block val | CHO KCNQ1 ctr | KCNQ2 spec | KCNQ1-KCNE1 inh | KCNK3 inh conf | KCNK3 uninduced | others
O=[N+]([O-])c1c(Nc2ccccc2O)cc(Cl)c2nonc12 | i | 21* | -12.2* | -7.18* | i | -34.6 | 183.5* | 0.2* | 151.3%* | + | 154.3* | 0.0763*
Brc1ccc(-c2noc(COc3ccc4c(c3)CCC4)n2)o1 | i | i | i | 1.14 | i | -17.6 | . | . | . | . | . | . | KCNK9 inh conf=i;Kir2-1 spec=i;HEK293 Tl ctr=i
C=CCN(CC=C)CCOc1cc(C)ccc1[N+](=O)[O-] | i | i | i | 0.51 | i | -8.0 | . | . | . | . | . | . | KCNK9 inh conf=i;Kir2-1 spec=i;HEK293 Tl ctr=i
NC(=O)CCn1c2ccccc2c2ccccc21 | i | i | i | 2.62 | i | -9.1 | . | . | . | . | . | .
CCOc1ccccc1N1CCN(c2ncnc3scc(-c4ccc(OC)cc4)c23)CC1 | i | 8* | -9.37* | -1.82 | -6.82* | -34.5 | 141.5* | 0.351* | 141.0%* | 174.0%* | 139.7* | 0.114*
c1ccc(N2CCN(c3nc(NCc4ccco4)c4ccccc4n3)CC2)cc1 | i | 12* | -12* | 1.44 | i | -26.0 | 144.0* | 0.352* | 114.3%* | 192.0%* | 139.7* | 0.11*
Clc1ccc(OCCOCCN2CCCCC2)c(Br)c1 | i | i | i | -2.11 | i | -13.8 | . | . | . | . | . | .
Cc1ccc(N(CCC#N)C(=O)COC(=O)c2cc(C)oc2C)cc1 | . | . | i | . | . | . | . | . | . | . | . | .
CCc1ccc(N2C(=O)C3CCCN3C2=S)cc1 (centres undefined) | i | i | i | -0.49 | i | -2.7 | . | . | . | . | . | .
CCN(CC)S(=O)(=O)c1ccc2oc(SCc3ccc(F)cc3)nc2c1 | i | 9* | -11.1* | -1.01 | -8.71* | -12.2 | 82.5* | 0.447 | 80.0%* | 102.5%* | 100.3* | i | KCNK9 inh conf=36.0%*;Kir2-1 spec=i;HEK293 Tl ctr=41.0%*
Cc1cc(OCC(=O)Nc2ccncc2)c(C)cc1Br | i | 8* | -9.18* | -0.47 | i | -16.0 | 132.0* | 0.491 | 108.0%* | 43.5%* | 122.3* | i | KCNQ1 APC inh=i
Cc1nc(N2CCN(c3ccccc3O)CC2)c2c(-c3ccccc3)csc2n1 | i | 18* | -9.9* | 1.23 | i | -11.6 | 54.5* | 0.416 | 89.3%* | 88.5%* | 116.3* | 0.111*
CN(C(=O)c1ccc2c(Cl)c3c(nc2c1)CCC3)c1ccccc1 | i | i | i | -0.09 | i | -13.4 | . | . | . | . | . | .
CCN1C(=O)/C(=C\c2ccc(-c3ccc([N+](=O)[O-])cc3OC)o2)SC1=Nc1cccc(C(=O)O)c1 | i | i | i | 1.27 | i | -2.4 | . | . | . | . | . | . | KCNK9 inh conf=i;Kir2-1 spec=i;HEK293 Tl ctr=i
Cc1nn(-c2ccccc2)c(C)c1NC(=O)COC(=O)c1ccc(O)cc1O | i | i | i | -0.48 | i | -23.6 | . | . | . | . | . | .
CC(=O)Nc1ccc(Nc2cc(C(C)C)nc3c(-c4ccccc4)c(C)nn23)cc1 | i | 7* | -11.9* | 1.83 | i | -12.7 | 117.5* | 0.377* | 77.0%* | 133.5%* | 123.0* | i
Cc1cccc(C)c1NC(=O)c1cccc2c1C(=O)N(C1CCCCC1)C2 | i | 6* | -15.4* | 0.9 | -19.3* | -19.6 | 74.5* | 0.443 | 104.7%* | 129.0%* | 125.7* | 0.154* | KCNK9 inh conf=52.5%*;Kir2-1 spec=i;HEK293 Tl ctr=36.0%*
CC(C)(C)c1cc(C(=O)NCc2cc(F)cc3c2OCOC3)n(Cc2ccccc2)n1 | i | 9* | -12* | -0.15 | -7.91* | -11.1 | 134.0* | 0.371* | 101.3%* | 197.5%* | 135.3* | 0.13*
CCOc1cc(/C=N/NC(=O)c2cc(-c3cccc(OC)c3)nc3ccccc23)ccc1O | i | i | i | 0.15 | i | -11.7 | . | . | . | . | . | .
CC(C)OCCCNc1nc(-c2ccccc2)nc2ccccc12 | i | 7* | -10.2* | 1.56 | i | -23.8 | 87.5* | 0.475 | 116.7%* | 152.0%* | 122.7* | i | KCNQ1 APC inh=i
CC(Oc1ccc(Cl)cc1)C(=O)Nc1ccc(S(=O)(=O)N2CCOCC2)cc1 (centres undefined) | i | i | i | -1.43 | i | -6.5 | . | . | . | . | . | .
CCOC(=O)Nc1nc(-c2ccccc2)c(C(=O)c2ccc(Cl)cc2)s1 | i | 7* | -8.74* | 0.41 | -14.6* | -11.6 | 97.5* | 0.362* | 94.0%* | 171.0%* | 124.7* | 0.159* | KCNK9 inh conf=39.5%*;Kir2-1 spec=i;HEK293 Tl ctr=42.0%*
Cc1cc(OC(C)C(=O)NCc2cccnc2)c2c(C)cc(=O)oc2c1 (centres undefined) | i | i | i | -1.04 | i | -5.8 | . | . | . | . | . | .
COc1ccc(C(=O)NCCS(=O)(=O)NCc2ccccc2)cc1 | i | i | i | -0.87 | i | -8.9 | . | . | . | . | . | .
CC(=O)c1cccc(NS(=O)(=O)c2ccc(-c3cnc(C4CC4)o3)cc2)c1 | i | i | i | 0.04 | i | -14.0 | . | . | . | . | . | .
